From PubChem BioAssay
Lmaj promast – Leishmania major promastigote growth inhibition, primary screen; Leishmania major promastigotes, resazurin fluorescence viability; inhibition, % at 10 µM; hit rate 9% among 200,000; in the data active means inhibition above about 50%;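 further: promastigotes grown with compound for 44 hours at 28 °C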
HCT116 bCat-KO – primary screen for growth suppressors in beta-catenin knockout HCT116 cells (colon tumor, human). HCT116 beta-catenin knockout viability, CellTiter-Glo, 60 h; hits give low values. viability, % at 10 µM. hit rate 1.5% among 140,000. AID 818, 2007;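 active means viability at or under a set limit, the compound median less 4 SD, cut at about 6% in these data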;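 further: 0% = Hyamine 1622 control at 20 µM and 100% = untreated cell control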
HCT116 PTEN-null – growth suppression of PTEN-null HCT116, primary screen, cell-based, CellTiter-Glo; HCT116 PTEN-null viability, 60 h; hits give low values; viability, % at 10 µM; hit rate 1.2% among 140,000; AID 827, 2007;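 active means viability at or below a set limit, 4 SD under the median of all tested compounds, cut at about 3.7% in these data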;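 further: PTEN knockout HCT116 line with beta catenin targeted HCT116 as companion control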
Autophagy HCS – autophagy modulators in MEF cells, primary screen, imaging, high-content, MEF GFP-LC3. MEF GFP-LC3 puncta imaging; test concentration mostly 10 µM. calls only at 10 µM (by protocol). hit rate 0.98% among 190,000;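 active means percentage of spot-positive cells more than 3 SD above its plate mean, without a fluorescence outlier flag or 80% toxicity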;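 further: spot-positive cell cutoff set from DMSO-treated cells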
Dynein cargo inh – inhibitors of GR-EGFP nuclear translocation, primary screen, dynein cargo transport inhibitor project, imaging, high-content, 3617.4 mouse cells; test concentration mostly 20 µM; stimulated with dexamethasone, 1 µM; hits give low values; z-score, hits read low; hit rate 0.47% among 220,000;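 active means plate z-score of nuclear minus cytoplasmic receptor signal below a set negative limit, without overly bright fluorescence or cell loss, cut at about -3.5 in these data, passing the limit was not always enough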;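 further: z-score of nuclear minus cytoplasmic ring GR-EGFP intensity difference per well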
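Schedule: 48 h induction, then 1 h compound, then 30 min agonist, 37 °C. Buffer or medium: tetracycline-free induction medium containing charcoal-stripped FBS. Reagent: 1.0 µM final dexamethasone stimulus. Evaluation: nuclear versus cytoplasmic GR-EGFP signal, averaged per well. Signal: high-content fluorescence imaging after fixation.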
Active calls of the source: *; i = inactive; . = no result given; + = active, no number. The list is not random: actives were taken first. Their share in the collection is about 9.2%.

SMILES	Lmaj promast	HCT116 bCat-KO	HCT116 PTEN-null	Autophagy HCS	Dynein cargo inh
CN1C(=O)CSc2ccc(NC(=O)NCCC3=CCCCC3)cc21	4	61	54	i	-0.71
COc1ccccc1-n1cnc2cc(NCc3cccs3)ccc21	96*	18	15	i	-0.63
COc1nc(N)c(C#N)c(-c2ccc(N(C)CCC#N)cc2)c1C#N	.	.	.	.	-0.35
Cc1c(-c2ccccc2)oc2c(C(=O)OCC(=O)Nc3ccc(C(N)=O)cc3)cccc2c1=O	53*	101	105	i	-0.22
O=C(CSc1nccc(=O)[nH]1)Nc1ccc(F)c([N+](=O)[O-])c1	51*	90	95	i	-0.049
O=C(Nc1cccc(O)c1)c1ccc(Br)cc1	9	97	91	i	-1.7
Cc1cc(C)c2c(=O)c(C#N)coc2c1	.	.	.	.	0.57
Cc1ccc(S(=O)(=O)N2CCOCC2)cc1NC(=O)CSc1cccc[n+]1[O-]	-5	98	94	i	0.0022
CC(C)(C)C1C/C(=C/c2ccccn2)C(=O)/C(=C/c2ccccn2)C1 (centres undefined)	101*	.	.	i	-4.9*
O=C(NC(=S)Nc1ccc(NC(=O)c2cccs2)cc1)c1cc2ccccc2o1	85*	38	10	i	-0.72
COc1ccccc1NC(=S)N(CCN1CCCCCC1)Cc1cccs1	57*	.	.	i	0.19
C=CCNCCOc1ccc(C)cc1[N+](=O)[O-]	-6	.	.	i	0.62
CC(C)CN1CCC(C(=O)N2CCN(c3ccccc3F)CC2)CC1	82*	92	100	i	-0.25
COC(=O)c1ccc(CN2CCN(Cc3ccc(C(=O)OC)o3)CC2)o1	2	89	93	i	-1
O=C(c1nc2ccccn2c1CN1CCC(Cc2ccccc2)CC1)N1CCCC1	69*	.	.	i	3.4
Cc1ccc(C)c(Nc2c([N+](=O)[O-])cc(C(=O)N3CC(=O)Nc4ccccc43)cc2[N+](=O)[O-])c1	96*	93	82	i	0.76
FC(F)(F)c1ccc2c(c1)N1CCCC1CN2 (centres undefined)	11	.	.	+	1.4
COc1ccc(CCN=C(N)NS(=O)(=O)c2ccccc2)cc1OC	-4	90	84	i	0.82
CCOC(=O)N(C)c1ccc(C(O)(C(F)(F)F)C(F)(F)F)cc1	100*	93	92	i	0.76
NNC(=O)c1sc2cc(C(F)(F)F)cnc2c1-c1cccs1	1	.	.	i	-0.61
Cc1cc(C)c(OCCCON2C(=O)CCC2=O)c(Br)c1	-5	.	.	i	0.39
Cc1cc(Cl)c(OCCOCCN2CCC(C)CC2)c(Br)c1	99*	51	52	i	-0.24
Cc1nc2sc(C(c3cccc(F)c3)N3CCOCC3)c(O)n2n1 (centres undefined)	-8	100	87	i	1.6
CCS(=O)(=O)c1ccc(OC)c(N=Nc2ccc(O)c3ncccc23)c1	100*	.	.	i	-0.99
CCc1ccc(-c2nc(CN3CCC(C(=O)NCCN(CC)c4ccccc4)CC3)c(C)o2)cc1	65*	1.9*	1.7*	i	0.45
SMILES	Lmaj promast	HCT116 bCat-KO	HCT116 PTEN-null	Autophagy HCS	Dynein cargo inh
CCCc1[nH]nc2c1C(c1cn[nH]c1-c1ccc(F)cc1)C(C#N)=C(N)O2 (centres undefined)	73*	69	61	i	1.5
O=C1CCc2cc(S(=O)(=O)NC(Cc3ccccc3)C(=O)NCCC3=CCCCC3)ccc2N1 (centres undefined)	-7	86	83	i	-0.38
CCn1c2ccccc2c2cc(NC(=O)CSc3nccc(=O)[nH]3)ccc21	90*	.	.	i	0.51
Cc1ccc(NC(=O)CNC(=O)c2cccs2)cc1S(=O)(=O)Nc1ccc(Cl)cc1	57*	87	89	i	-0.55
CCOc1ccc(-c2c(C#N)c(N)nc3sc(C(=O)c4ccccc4)c(N)c23)cc1	.	.	.	.	0.78
COc1ccccc1NC(=O)c1ccc(CN(c2cc(Cl)ccc2C)S(=O)(=O)c2ccccc2)cc1	2	63	65	i	-0.38
COc1ccc(CC(=O)N2CCN(S(=O)(=O)c3cccs3)CC2)cc1OC	.	.	.	.	0.58
COC(=O)CNC(=O)COC(=O)c1cc(SC)ccc1Cl	-5	.	.	i	-0.38
Clc1ccc(-c2c[n+](Cc3ccc(Cl)c(Cl)c3)c3n2CCC3)cc1	99*	45	52	i	0.00077
CN(C)CCCOc1ccc(Cl)cc1Br	62*	88	83	i	-0.66
O=C1N(Cc2cccc(Cl)c2)C[C@@H]2C[C@@H](c3ccc4nonc4c3)N3CCC[C@@]123	60*	.	.	i	-0.18
Cc1nc(N2CCC(C)CC2)c2c(C)c(C(=O)Nc3ccccc3C(F)(F)F)sc2n1	51*	.	.	i	-0.14
Cc1cc(C)cc(NS(=O)(=O)c2ccc(NC(=S)NC(=O)c3cccs3)cc2)c1	96*	57	63	i	0.017
CCOC(=O)c1cnc(-n2nc(C)cc2C)nc1Nc1ccc(C)cc1	5	58	71	i	-0.29
Cc1cc2ccccn2c1C(C[N+](=O)[O-])c1ccc(N(C)C)cc1 (centres undefined)	89*	59	65	i	-1
Cc1ccc2cc(CN(Cc3cccs3)Cc3nnnn3CC3CCCO3)c(=O)[nH]c2c1 (centres undefined)	-1	90	89	i	3.7
O=C(COc1ccc(Cl)cc1Cl)NC1CCSC1=O (centres undefined)	-7	83	101	i	-0.36
CC(C)NC(=O)C1CCN(C2CCN(C(=O)c3ccc4cccc(F)c4n3)CC2)CC1	.	.	.	.	-0.66
Cc1cc(C(F)(F)F)nn1CC(=O)NCc1cccs1	-6	.	.	i	-0.24
COC(=O)/C(=C/c1c[nH]c2ccccc12)[N+](=O)[O-]	0	92	93	i	-1.8
COc1ccc(C(NC(=O)c2cccnc2)c2cc(Cl)c3cccnc3c2O)cc1OC (centres undefined)	98*	8	8	i	0.33
CC(C)NC(=O)NC(=O)CSc1ccccc1F	-7	99	95	i	-0.9
COc1ccc(-c2csc(N(CCc3ccc(OC)c(OC)c3)C(=O)COc3ccccc3)n2)cc1	10	86	79	i	-1.4
CSCC(C)N1CCC(CO)(CCc2ccccc2)CC1 (centres undefined)	82*	.	.	i	0.93
CCn1c2ccccc2c2cc(N)ccc21	78*	64	69	i	-0.035
SMILES	Lmaj promast	HCT116 bCat-KO	HCT116 PTEN-null	Autophagy HCS	Dynein cargo inh
O=C(CC1(O)C(=O)N(Cc2cccc3ccccc23)c2ccccc21)c1cccnc1 (centres undefined)	48	12	14	+	-0.97
COc1cc(/C=N/NC(=O)Cn2nc([N+](=O)[O-])cc2C)cc(Br)c1OCc1ccccc1	11	58	69	i	-0.53
CC(C)COc1ccc(C/C(N)=N/n2cnnc2)cc1	-3	.	.	i	-0.85
CC(=O)Nc1ccc(N2CCCC(C)C2)c([N+](=O)[O-])c1 (centres undefined)	11	.	.	i	-0.33
Clc1ccc(-c2noc(CSc3nnc(Cc4cccs4)n3-c3ccccc3)n2)cc1	6	68	69	i	0.24
Cc1nn(-c2ccc(Cl)nn2)c(=O)c2ccccc12	-3	.	.	i	-0.64
